≈ marks a conversion by molar mass, not a printed value.

What all share (type): functional
The test system of experiment [1] is Staphylococcus aureus. Put plainly: Antibacterial activity against erythromycin-susceptible Staphylococcus aureus 29213 by broth-microdilution method. To be noted: ATCC29213. Put shortly: (§1)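 MIC (µg/ml) by broth microdilution following CLSI standards.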
Experiment [2] concerns Staphylococcus aureus. Put plainly: Antibacterial activity against MLSB-resistant Staphylococcus aureus 27660 expressing ermA by broth-microdilution method. The gist of the method: as §1
A general note: In broth dilution the organism is exposed to a series of concentrations in liquid medium.

Experiment [3] relates to Staphylococcus aureus. The experiment can be described thus: Antibacterial activity against methicillin-resistant Staphylococcus aureus 33591 by broth-microdilution method. The gist of the method:
as §1

In experiment [4] the test system is Streptococcus pneumoniae. The experiment can be described thus: Antibacterial activity against erythromycin-susceptible Streptococcus pneumoniae 49619 by broth-microdilution method. Put shortly:
as §1

In experiment [5] the test system is Streptococcus pneumoniae. The experiment can be described thus: Antibacterial activity against MLSB-resistant Streptococcus pneumoniae 700906 expressing erm by broth-microdilution method. Put shortly:
as §1

The subject of experiment [6] is Streptococcus pneumoniae. The experiment can be described thus: Antibacterial activity against efflux-resistant Streptococcus pneumoniae 7701 expressing mefA by broth-microdilution method. Put shortly:
as §1

For experiment [7], the system named is Haemophilus influenzae. Put plainly: Antibacterial activity against ampicillin-resistant Haemophilus influenzae 33929 expressing beta-lactamase by broth-microdilution method. The gist of the method: as §1
For experiment [8], the system named is Streptococcus pyogenes. The experiment can be described thus: Antibacterial activity against erythromycin-susceptible Streptococcus pyogenes 19615 by broth-microdilution method. The gist of the method: (§2)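 MICs were determined by broth microdilution following CLSI standards and reported in µg/ml.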
The test system of experiment [9] is Streptococcus pyogenes. The experiment can be described thus: Antibacterial activity against efflux-resistant Streptococcus pyogenes 1323 expressing mefA by broth-microdilution method. The gist of the method:
as §1

For experiment [10], the system named is Streptococcus pyogenes. The experiment can be described thus: Antibacterial activity against MLSB-resistant Streptococcus pyogenes 2912 expressing ermA by broth-microdilution method. Put shortly: as §1
The subject of experiment [11] is Haemophilus influenzae. Put plainly: Antibacterial activity against ampicillin-susceptible Haemophilus influenzae by broth-microdilution method.
A further experiment relates to Moraxella catarrhalis. The experiment can be described thus: Antibacterial activity against Moraxella catarrhalis by broth-microdilution method. The gist of the method: as §2

Consider `CC[C@H]1OC(=O)[C@H](C)[C@H]2OC/C(=N/OCc3ccccc3)CCO[C@](C)(C[C@@H](C)C(=O)[C@H](C)[C@H]3NC(=O)O[C@@]31C)[C@H](O[C@@H]1O[C@H](C)C[C@H](N(C)C)[C@H]1O)[C@H]2C`, for which the MIC against Staphylococcus aureus [1] is 0.5 µg/mL (≈ 0.646 µM); against Staphylococcus aureus [2] it was 0.5 µg/mL (≈ 0.646 µM); in the experiment with Staphylococcus aureus [3] it was over 64 µg/mL; against Streptococcus pneumoniae [4], at most 0.06 µg/mL; with Streptococcus pneumoniae [5], over 64 µg/mL; in the experiment on Streptococcus pneumoniae [6] it was 0.125 µg/mL (≈ 0.162 µM). In addition, the MIC is 16 µg/mL (≈ 20.7 µM) with Haemophilus influenzae [7]; at most 0.06 µg/mL against Streptococcus pyogenes [8]; 0.25 µg/mL (≈ 0.323 µM) against Streptococcus pyogenes [9]; 64 µg/mL (≈ 82.7 µM) in the experiment with Streptococcus pyogenes [10]; 8 µg/mL (≈ 10.3 µM) against Haemophilus influenzae [11]; 0.125 µg/mL (≈ 0.162 µM) against Moraxella catarrhalis.
Turning to `CC[C@H]1OC(=O)[C@H](C)[C@@H](O[C@H]2C[C@@](C)(OC)[C@@H](O)[C@H](C)O2)[C@H](C)[C@@H](O[C@@H]2O[C@H](C)C[C@H](N(C)C)[C@H]2O)[C@](C)(O)C[C@@H](C)C(=O)[C@H](C)[C@@H](O)[C@]1(C)O` [ERYTHROMYCIN], the MIC against Staphylococcus aureus [1] is 0.5 µg/mL (≈ 0.681 µM); against Staphylococcus aureus [2], over 64 µg/mL; against Staphylococcus aureus [3] it was over 64 µg/mL; against Streptococcus pneumoniae [4], at most 0.06 µg/mL; in the experiment on Streptococcus pneumoniae [5], over 64 µg/mL; in the experiment on Streptococcus pneumoniae [6], 4 µg/mL (≈ 5.45 µM). For the same molecule, the MIC in the experiment on Haemophilus influenzae [7] is 4 µg/mL (≈ 5.45 µM); in the experiment on Streptococcus pyogenes [8] it was 0.015 µg/mL (≈ 0.0204 µM); with Streptococcus pyogenes [9], 16 µg/mL (≈ 21.8 µM); against Streptococcus pyogenes [10] it was over 64 µg/mL; in the experiment on Haemophilus influenzae [11], 4 µg/mL (≈ 5.45 µM); in the experiment with Moraxella catarrhalis it was 0.13 µg/mL (≈ 0.177 µM).

The values are drawn from ChEMBL document CHEMBL1141699, “Design, synthesis, and antibacterial activities of novel 3,6-bicyclolide oximes: length optimization and zero carbon linker oximes” (2008).
